Molecules are shown by their SMILES.

One data set concerns the target PDE4A4 (Homo sapiens, UniProt P27815). Kind of data set: PDE enzyme inhibition, radiometric assay. It is filed as biochemical. In short, it runs like this:
(§1)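 Recombinant human PDE enzymes (33 in the panel) were incubated in vitro with increasing concentrations of the test compound. Enzyme activity was measured radiometrically and IC50 values derived.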

The next data set addresses PDE4B2 (Homo sapiens, UniProt Q07343). Kind of data set: PDE enzyme inhibition, radiometric assay. It is filed as biochemical. In outline: as §1
Another data set has as its target PDE4D3 (Homo sapiens, UniProt Q08499). Kind of data set: PDE enzyme inhibition, radiometric assay. It is filed as biochemical. In short, it runs like this: as §1
A further data set has as its target PDE4D4 (Homo sapiens, UniProt Q08499). Kind of data set: PDE enzyme inhibition, radiometric assay. It is filed as biochemical. In short, it runs like this:
as §1

The target in the next data set is PDE5A1 (Homo sapiens, UniProt O76074). Kind of data set: PDE enzyme inhibition, radiometric assay. Type of data set: biochemical. In short, it runs like this:
as §1

In a further data set the target is PDE6AB (Homo sapiens, UniProt P16499+P35913). Kind of data set: PDE enzyme inhibition, radiometric assay. It is filed as biochemical. In outline:
as §1

The next data set concerns UT-7 cells. Kind of data set: HbF induction in UT-7 cells. Type of data set: cell-based, human. As to conditions: GM-CSF dependent erythroid line UT-7; data not shown.
The subject of another data set is K562 cells. Kind of data set: Cytotoxicity in K562 cells. Type of data set: cell-based, human. As to conditions: end of 72-h culture. In short, it runs like this: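 Actively growing K562 cells were cultured for 72 h with increasing concentrations of the test compound. Terminal viability was scored by automated cell counting or trypan-blue exclusion, or by an ATP-based luminescence assay. Apoptosis was checked by Annexin V flow cytometry.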

The subject of a further data set is mice. Kind of data set: Classical fear conditioning model of learning and memory. Type of data set: in vivo. As to conditions: similar dose of both PDE9i.
Another data set concerns rodents. Kind of data set: Fertility and fetal development in rodents. It is filed as in vivo.
Data set [1] in a line: Locomotor activity and behavioral responses in toxicology studies. Type of data set: in vivo. Conditions: data not shown.

PDE4D4, sequence (Q08499 whole entry): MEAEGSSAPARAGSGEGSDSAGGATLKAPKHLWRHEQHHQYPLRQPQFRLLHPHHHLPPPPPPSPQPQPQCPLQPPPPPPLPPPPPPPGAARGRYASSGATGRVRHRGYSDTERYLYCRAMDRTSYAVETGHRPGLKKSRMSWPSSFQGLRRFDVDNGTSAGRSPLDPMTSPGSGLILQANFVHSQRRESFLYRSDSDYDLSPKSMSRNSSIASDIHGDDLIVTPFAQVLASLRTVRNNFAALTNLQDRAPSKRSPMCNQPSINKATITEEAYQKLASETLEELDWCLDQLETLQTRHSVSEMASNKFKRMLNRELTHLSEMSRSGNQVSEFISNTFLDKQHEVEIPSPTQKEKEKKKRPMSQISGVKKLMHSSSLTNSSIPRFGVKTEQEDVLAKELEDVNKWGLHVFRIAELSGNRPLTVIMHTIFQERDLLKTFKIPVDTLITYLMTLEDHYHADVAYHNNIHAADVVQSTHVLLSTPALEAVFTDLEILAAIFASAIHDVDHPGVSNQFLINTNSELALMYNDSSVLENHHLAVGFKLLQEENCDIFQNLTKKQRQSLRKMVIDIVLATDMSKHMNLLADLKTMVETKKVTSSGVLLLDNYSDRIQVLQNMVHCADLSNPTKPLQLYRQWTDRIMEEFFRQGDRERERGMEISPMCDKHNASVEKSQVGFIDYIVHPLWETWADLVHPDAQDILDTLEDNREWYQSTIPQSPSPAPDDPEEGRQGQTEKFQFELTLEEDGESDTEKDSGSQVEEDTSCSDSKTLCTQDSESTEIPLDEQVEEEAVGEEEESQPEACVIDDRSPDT
PDE4A4, sequence (P27815 whole entry): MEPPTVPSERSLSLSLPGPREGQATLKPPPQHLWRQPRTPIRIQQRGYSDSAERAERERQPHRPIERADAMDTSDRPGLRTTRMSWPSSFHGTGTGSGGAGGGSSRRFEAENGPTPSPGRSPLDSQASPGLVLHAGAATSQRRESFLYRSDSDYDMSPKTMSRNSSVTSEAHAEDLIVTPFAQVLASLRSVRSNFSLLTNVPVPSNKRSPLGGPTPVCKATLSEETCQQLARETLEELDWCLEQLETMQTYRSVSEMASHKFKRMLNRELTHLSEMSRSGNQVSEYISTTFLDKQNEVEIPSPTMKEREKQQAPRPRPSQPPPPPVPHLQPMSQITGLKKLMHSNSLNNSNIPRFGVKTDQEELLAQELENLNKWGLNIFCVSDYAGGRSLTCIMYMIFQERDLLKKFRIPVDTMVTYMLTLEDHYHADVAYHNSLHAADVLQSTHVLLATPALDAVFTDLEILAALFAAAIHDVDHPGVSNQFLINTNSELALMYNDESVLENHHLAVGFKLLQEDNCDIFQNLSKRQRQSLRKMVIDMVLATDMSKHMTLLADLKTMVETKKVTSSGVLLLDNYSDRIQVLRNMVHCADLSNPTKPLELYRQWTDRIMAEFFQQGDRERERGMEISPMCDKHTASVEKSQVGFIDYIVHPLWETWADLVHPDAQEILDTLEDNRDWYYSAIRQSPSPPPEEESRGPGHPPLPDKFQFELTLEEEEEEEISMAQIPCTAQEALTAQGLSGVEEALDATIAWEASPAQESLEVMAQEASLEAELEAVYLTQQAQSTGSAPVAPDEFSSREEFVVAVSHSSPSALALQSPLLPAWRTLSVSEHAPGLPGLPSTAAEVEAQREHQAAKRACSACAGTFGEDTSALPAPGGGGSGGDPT
PDE6AB, sequence (P16499 whole entry): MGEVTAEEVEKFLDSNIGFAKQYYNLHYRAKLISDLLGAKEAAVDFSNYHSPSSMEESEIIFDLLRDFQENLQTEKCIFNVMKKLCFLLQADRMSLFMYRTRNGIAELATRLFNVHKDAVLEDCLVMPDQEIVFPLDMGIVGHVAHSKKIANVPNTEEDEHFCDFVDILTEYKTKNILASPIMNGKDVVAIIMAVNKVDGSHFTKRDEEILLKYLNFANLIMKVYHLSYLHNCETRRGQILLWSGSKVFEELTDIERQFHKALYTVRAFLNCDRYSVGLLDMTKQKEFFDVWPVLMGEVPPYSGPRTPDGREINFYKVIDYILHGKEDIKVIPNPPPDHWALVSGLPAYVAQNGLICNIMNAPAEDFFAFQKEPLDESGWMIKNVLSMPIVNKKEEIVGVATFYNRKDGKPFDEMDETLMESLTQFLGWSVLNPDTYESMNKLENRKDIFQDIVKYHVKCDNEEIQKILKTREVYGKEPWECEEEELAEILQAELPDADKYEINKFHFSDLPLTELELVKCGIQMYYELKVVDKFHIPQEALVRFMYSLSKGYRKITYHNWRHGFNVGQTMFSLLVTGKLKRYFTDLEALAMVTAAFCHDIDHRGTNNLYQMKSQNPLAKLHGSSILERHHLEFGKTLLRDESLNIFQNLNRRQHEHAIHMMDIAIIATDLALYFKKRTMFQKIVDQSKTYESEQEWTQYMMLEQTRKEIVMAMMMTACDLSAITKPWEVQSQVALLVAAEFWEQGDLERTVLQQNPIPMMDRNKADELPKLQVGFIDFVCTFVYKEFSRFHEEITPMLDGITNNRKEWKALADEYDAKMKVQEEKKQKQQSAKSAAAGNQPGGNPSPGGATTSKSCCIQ
PDE6AB, sequence (P35913 whole entry): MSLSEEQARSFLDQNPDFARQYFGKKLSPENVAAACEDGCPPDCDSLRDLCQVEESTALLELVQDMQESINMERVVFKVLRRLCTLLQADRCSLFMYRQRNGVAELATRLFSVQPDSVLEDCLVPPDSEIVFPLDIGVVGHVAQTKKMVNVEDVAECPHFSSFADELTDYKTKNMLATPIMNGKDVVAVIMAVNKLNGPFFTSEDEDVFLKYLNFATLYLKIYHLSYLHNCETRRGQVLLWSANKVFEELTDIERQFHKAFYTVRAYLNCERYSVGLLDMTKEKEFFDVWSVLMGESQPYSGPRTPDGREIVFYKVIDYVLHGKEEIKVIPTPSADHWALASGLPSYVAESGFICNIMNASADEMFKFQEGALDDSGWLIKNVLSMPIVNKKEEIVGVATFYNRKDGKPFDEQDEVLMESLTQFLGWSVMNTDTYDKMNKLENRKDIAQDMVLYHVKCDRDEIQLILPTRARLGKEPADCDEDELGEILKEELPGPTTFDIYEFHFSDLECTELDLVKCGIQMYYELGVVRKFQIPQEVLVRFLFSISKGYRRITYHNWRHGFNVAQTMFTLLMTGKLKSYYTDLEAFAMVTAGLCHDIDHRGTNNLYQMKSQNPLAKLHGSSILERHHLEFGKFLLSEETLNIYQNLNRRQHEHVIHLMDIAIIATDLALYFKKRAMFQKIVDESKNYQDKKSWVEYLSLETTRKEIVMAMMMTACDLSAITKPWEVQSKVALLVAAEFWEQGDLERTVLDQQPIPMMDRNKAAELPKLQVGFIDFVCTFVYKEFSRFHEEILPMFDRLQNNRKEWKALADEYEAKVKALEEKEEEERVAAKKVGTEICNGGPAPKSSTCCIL
PDE4B2, sequence (Q07343 1-564 isoform Q07343-2): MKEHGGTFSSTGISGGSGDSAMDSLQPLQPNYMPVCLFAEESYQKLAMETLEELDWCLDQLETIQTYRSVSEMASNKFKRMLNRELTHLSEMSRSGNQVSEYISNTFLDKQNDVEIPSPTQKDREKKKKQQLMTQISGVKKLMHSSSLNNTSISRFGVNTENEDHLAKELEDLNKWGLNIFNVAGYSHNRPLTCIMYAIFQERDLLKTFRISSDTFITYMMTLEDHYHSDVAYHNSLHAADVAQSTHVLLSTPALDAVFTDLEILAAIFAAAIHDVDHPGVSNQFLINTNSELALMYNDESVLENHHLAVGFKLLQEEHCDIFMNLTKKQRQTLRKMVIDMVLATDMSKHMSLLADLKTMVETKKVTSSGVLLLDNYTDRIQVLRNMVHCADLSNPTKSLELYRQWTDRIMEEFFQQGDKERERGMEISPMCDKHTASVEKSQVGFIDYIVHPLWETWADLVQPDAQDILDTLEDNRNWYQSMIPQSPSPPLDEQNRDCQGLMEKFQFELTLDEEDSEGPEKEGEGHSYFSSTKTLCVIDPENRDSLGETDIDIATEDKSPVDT
PDE4D3, sequence (Q08499 1-673 isoform Q08499-2): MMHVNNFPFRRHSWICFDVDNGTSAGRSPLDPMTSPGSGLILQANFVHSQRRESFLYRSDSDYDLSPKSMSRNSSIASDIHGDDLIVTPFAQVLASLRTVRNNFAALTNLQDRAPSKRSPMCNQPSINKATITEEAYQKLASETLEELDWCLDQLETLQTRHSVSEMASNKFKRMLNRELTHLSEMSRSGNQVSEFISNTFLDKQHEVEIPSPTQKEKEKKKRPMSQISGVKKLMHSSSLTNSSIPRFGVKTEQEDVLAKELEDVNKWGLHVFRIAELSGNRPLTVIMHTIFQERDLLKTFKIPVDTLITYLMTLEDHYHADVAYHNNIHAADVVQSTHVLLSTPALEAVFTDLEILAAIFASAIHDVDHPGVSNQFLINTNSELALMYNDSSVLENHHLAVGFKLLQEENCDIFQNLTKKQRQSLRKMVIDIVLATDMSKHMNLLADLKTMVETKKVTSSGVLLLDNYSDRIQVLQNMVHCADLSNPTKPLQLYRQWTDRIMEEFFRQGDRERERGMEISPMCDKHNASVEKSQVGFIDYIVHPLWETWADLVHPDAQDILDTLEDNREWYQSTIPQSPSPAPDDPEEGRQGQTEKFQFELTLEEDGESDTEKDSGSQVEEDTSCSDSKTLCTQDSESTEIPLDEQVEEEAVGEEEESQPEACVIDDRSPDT

For `C[C@@H]1CN(Cc2ncccn2)C[C@H]1c1cn2c(C3CCOCC3)ncc2c(=O)[nH]1` [IMR-687], the IC50 at PDE4A4, against PDE4B2, at PDE4D3, against PDE4D4, against PDE5A1 and on PDE6AB was over 100 µM in each case. For the same molecule, the HbF induction entry in the data set with UT-7 cells is on record as “Induction of HbF by IMR-687 was observed”. The “Cytotoxicity (cell counts)” value in the data set on K562 cells is reported as “not observed”. Further, the conditioned fear responses entry in the data set on mice is reported as “no effect”. The “impact on fertility or fetal development” value with rodents is reported as “did not impact fertility or fetal development”. For the same molecule, the “effect on locomotor activity or behavioral responses” value in data set [1] is given as “no effect”.

A word on the IC50: it is the concentration that inhibits the measured activity by half. Read a low IC50 as greater potency.

Values taken from PMC7049346 (Haematologica, 2019).
